Among the data in ChEMBL document CHEMBL1177839, “Synthesis and preliminary biological evaluation of novel taspine derivatives as anticancer agents” (Eur J Med Chem, 2010) are IC50 values, retold here.

Molecules are shown by their SMILES.

Test [1] deals with A-375. The test can be described thus: Antiproliferative activity against human A375 cells after 48 hrs by MTT assay. The class given is functional, cell-based. To be noted: A-375, 48 h. A general note: Tetrazolium assays rely on reduction of a dye to a coloured formazan, in cell work by metabolically active cells.
Test [2] relates to HeLa. In words: Antiproliferative activity against human HeLa cells after 48 hrs by MTT assay. The class given is functional, cell-based.
Test [3] has as its system HT-29. In words: Antiproliferative activity against human HT-29 cells after 48 hrs by MTT assay. The class given is functional, cell-based. To be noted: HT-29, 48 h.
The test system of test [4] is MCF7. In words: Antiproliferative activity against human MCF7 cells after 48 hrs by MTT assay. To be noted: MCF7, 48 h. The class given is functional, cell-based.
In test [5] the test system is Caco-2. The test can be described thus: Antiproliferative activity against human Caco-2 cells after 48 hrs by MTT assay. The class given is functional, cell-based. To be noted: Caco-2, 48 h. Put shortly:
(§1)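 Cells in exponential growth harvested and seeded at 1 ×10⁴ cells/well, incubated 24 h at 37 °C, then exposed to a range of compound concentrations for 48 h. Viability read by MTT; IC₅₀ derived from dose-dependent growth inhibition.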

A short description of test [6]: Antiproliferative activity against human ECV304 cells after 48 hrs by MTT assay. The class given is cell-based. To be noted: ECV-304, 48 h. The method, boiled down:
as §1

Test [7] has as its system A549. In words: Antiproliferative activity against human A549 cells after 48 hrs by MTT assay. To be noted: A549, 48 h. The class given is functional, cell-based. Put shortly:
as §1

Test [8] relates to PANC-1. In words: Antiproliferative activity against human PANC1 cells after 48 hrs by MTT assay. The class given is functional, cell-based. Particulars: PANC-1, 48 h.
Test [9] concerns SMMC-7721. The test can be described thus: Antiproliferative activity against human SMMC7721 cells after 48 hrs by MTT assay. The class given is functional, cell-based. To be noted: SMMC-7721, 48 h.
The test system of test [10] is HEK293. The test can be described thus: Antiproliferative activity against human HEK293 cells overexpressing EGFR after 48 hrs by MTT assay. The class given is cell-based. To be noted: HEK293, 48 h. Put shortly: as §1
Test [11] deals with A-431. The test can be described thus: Antiproliferative activity against human A431 cells abnormally expressing EGFR after 48 hrs by MTT assay. The class given is functional, cell-based. To be noted: A-431, 48 h. The method, boiled down: as §1

A word on the IC50: it is the concentration at which inhibition is half-maximal. Read a low IC50 as greater potency in that assay. Take `CNC(=O)c1ccc(OC)c(O)c1-c1c(C(=O)NC)ccc(OC)c1OCC(=O)Nc1ccc(F)c(Cl)c1`: the IC50 amounted to 217 µM in [1]; 53.4 µM in test [2]; 214 µM in [3]; 109 µM in [4]; 20.3 µM in [5]; 72.2 µM in test [6]. Moreover, the half-inhibitory concentration (IC50) in test [7] worked out at 73.5 µM; in test [8] it was 191 µM; in test [9] it was 109 µM.

For `CNC(=O)c1ccc(OC)c(O)c1-c1c(C(=O)NC)ccc(OC)c1O`, the concentration for half-maximal inhibition (IC50) in [10] was found to be 88 µM; in test [1], 106 µM; in [2], 97.6 µM; in test [3], 200 µM; in test [5] it was 104 µM; in test [6], 113 µM. Further, the IC50 in test [7] stood at 64.7 µM; in test [8], 217 µM; in [11] it was 104 µM; in [9], 95.7 µM.

As to `COC(=O)c1cc(OC(=O)c2ccc(OC)c(O)c2)c(OC)cc1CCNc1ccc(F)c(Cl)c1`, the IC50 in test [6] was determined as 61 µM; in [7], 180 µM.

As to `CNC(=O)c1ccc(OC)c(OCCN2CCNCC2)c1-c1c(C(=O)NC)ccc(OC)c1OCC(=O)Nc1ccc(F)c(Cl)c1`, the IC50 in test [3] amounted to 47.2 µM; in test [9], 126 µM.

`COC(=O)c1cc(OC(=O)c2cc(O)c(OC)cc2CCN(C)C)ccc1OC`: the figures for the IC50 in test [5] and in test [7] were 3100 µM and 111 µM, respectively.

Turning to `COC(=O)c1cc(OC(=O)c2ccc(OC)c(O)c2)c(OC)cc1CCN(C)C`, the IC50 turned out to be 110 µM in test [5] and 453 µM in [7].

`CNC(=O)c1ccc(OC)c(O)c1-c1c(C(=O)NC)ccc(OC)c1OCCN1CCOCC1`: the IC50 is 116 µM in [10]; 174 µM in test [1]; 415 µM in test [2]; 122 µM in test [3]; 83.7 µM in test [4]; 75.9 µM in [5]. The IC50 in test [6] turned out to be 1360 µM; in test [7], 259 µM; in [8] it was 166 µM; in [11] it was 75.9 µM; in test [9] it was 78.2 µM.

For the compound `COC(=O)c1cc(OC(=O)c2ccc(OC)c(O)c2)c(OC)cc1CCN1CCOCC1`, the IC50 in test [5] was found to be 52.5 µM; in test [6] it was 2.67 µM; in [7], 158 µM.

As to `CNC(=O)c1ccc(OC)c(OCCN2CCOCC2)c1-c1c(C(=O)NC)ccc(OC)c1OCC(=O)Nc1ccc(F)c(Cl)c1`, the IC50 was 25.1 µM in [1]; 100 µM in [2]; 44.7 µM in test [3]; 60.4 µM in [4]; 3310 µM in test [5]; 194 µM in [7]. Besides, the figures for the half-maximal inhibitory concentration (IC50) in [8] and in test [9] were 110 µM and 194 µM, respectively.

Take `CNC(=O)c1ccc(OC)c(OCCN(C)C)c1-c1c(C(=O)NC)ccc(OC)c1OCC(=O)Nc1ccc(F)c(Cl)c1`: the IC50 in [1] stood at 242 µM; in [2], 117 µM; in test [3] it was 133 µM; in test [4] it was 123 µM; in [5], 167 µM; in test [6] it was 57.2 µM. In addition, the IC50 is 241 µM in [7], 159 µM in test [8] and 124 µM in [9].

For `COc1ccc2c(=O)oc3c(OC)cc(CCN(C)C)c4c(=O)oc1c2c34` [TASPINE], the IC50 in [10] came to 16 µM; in test [5] it was 153 µM; in [6], 22.3 µM; in test [7] it was 4.18 µM; in [11] it was 11.2 µM.
